Results as given in publication PMC6989153 (Molecular pharmaceutics, 2019).
Where two headings read alike, the source gives them in different places.

Key:
[1] = target: T1, Albumin (Homo sapiens, UniProt P02768); assay: Native gel electrophoresis of APC analogs in human plasma, albumin band; type: in vitro ADME; conditions: for Albumin (signal in band on native gel): incubated 4 hrs at 37°C, means ± SEM; for albumin binding: native gel analysis
Summary of the method: (§1)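 Fresh, unfrozen human plasma was incubated with test compound (100nM) with shaking for 4 h at 37°C. Samples in sample buffer were run on non-denaturing Tris-glycine gels at a common voltage and duration. Band position and intensity were read by fluorescence imaging or by radioactivity scanning, followed by Coomassie staining. Standards were mouse albumin, human LDL, human HDL, gamma-globulins, alpha1-acid glycoprotein and fatty acid-free HSA.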

[2] = Log D determination; type: physicochemical; conditions: octanol/water, pH 7.4
Summary of the method: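 Test compound (radioiodinated, or fluorescent) was added to octanol and equilibrated overnight. An equal volume of distilled water at pH 7.4 was added, and the mixture was rotated at room temperature, protected from light, for 48 h. The phases were separated, and relative concentrations were measured by gamma counting (radioiodinated compound) or by fluorescence plate reader (fluorescent analogs).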

[3] = system: HDL; assay: Native gel electrophoresis of APC analogs in human plasma, HDL band; type: in vitro ADME; conditions: incubated 4 hrs at 37°C, means ± SEM
Summary of the method: as §1

[4] = target: fatty acid-free human serum albumin (HSA) (Homo sapiens, UniProt P02768); assay: Equilibrium dialysis; type: binding; conditions: PBS, 37°C
Summary of the method: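 Fatty acid-free HSA was dissolved in PBS and loaded into a rapid equilibrium dialysis chamber, with PBS in the collection well. The device was shaken at 37°C, and small aliquots were drawn from the collection well over time. Concentration was measured by UV absorbance, or by gamma counting for radioiodinated compound.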

[5] = system: LDL; assay: Native gel electrophoresis of APC analogs in human plasma, LDL band; type: in vitro ADME; conditions: incubated 4 hrs at 37°C, means ± SEM
Summary of the method: as §1

[6] = type: in vivo, nude athymic mice; conditions: for MRT (mean residence time): n=6
Summary of the method: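 Naive athymic nude mice (20–26 g) on standard chow received test compound by tail-vein injection: fluorescent analogs at 2.6μmol/kg, radioiodinated dose normalized to mass and body weight. Pre-dose blood was taken for background. Serial 10μL maxillary-puncture samples were collected into EDTA (n=6), and levels were read by fluorescence or gamma counting. Non-compartmental analysis gave clearance, AUC, AUMC and mean residence time, normalized to starting dose.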

[7] = system: MDA-MB-231 breast cancer; conditions: post-injection, tumor-bearing mice; cited from earlier work
[8] = system: lipoprotein fraction; type: in vitro ADME; conditions: human plasma
Summary of the method: (§2)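 Fresh, unfrozen human plasma was incubated with test compound plus varying intralipid (20% soybean oil, 1.2% egg yolk phospholipids, 2.25% glycerin emulsion), up to 20% v/v. Plasma partitioning runs were shaken for 4 h at 37°C, then ultracentrifuged at […] for 8 h. The layers were separated, and fluorescence (radiance efficiency) or radioactivity was measured in each, expressed as a percentage per fraction.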

[9] = target: T1, Albumin; assay: Partitioning in fresh unfrozen human plasma with intralipid, albumin binding; type: in vitro ADME
Summary of the method: as §2

[10] = system: MDA-MB-231 breast cancer; assay: Tumor uptake kinetics in tumor-bearing flank xenografts; type: in vivo; conditions: MDA-MB-231 flank xenografts, IVIS fluorescence imaging, three mice
[11] = athymic nude, mouse, whole blood, intravenous
[12] = nude athymic mice, tail-vein injection, normalized to starting dose
[13] = nude athymic mice, tail-vein injection

T1 sequence (P02768 25-609): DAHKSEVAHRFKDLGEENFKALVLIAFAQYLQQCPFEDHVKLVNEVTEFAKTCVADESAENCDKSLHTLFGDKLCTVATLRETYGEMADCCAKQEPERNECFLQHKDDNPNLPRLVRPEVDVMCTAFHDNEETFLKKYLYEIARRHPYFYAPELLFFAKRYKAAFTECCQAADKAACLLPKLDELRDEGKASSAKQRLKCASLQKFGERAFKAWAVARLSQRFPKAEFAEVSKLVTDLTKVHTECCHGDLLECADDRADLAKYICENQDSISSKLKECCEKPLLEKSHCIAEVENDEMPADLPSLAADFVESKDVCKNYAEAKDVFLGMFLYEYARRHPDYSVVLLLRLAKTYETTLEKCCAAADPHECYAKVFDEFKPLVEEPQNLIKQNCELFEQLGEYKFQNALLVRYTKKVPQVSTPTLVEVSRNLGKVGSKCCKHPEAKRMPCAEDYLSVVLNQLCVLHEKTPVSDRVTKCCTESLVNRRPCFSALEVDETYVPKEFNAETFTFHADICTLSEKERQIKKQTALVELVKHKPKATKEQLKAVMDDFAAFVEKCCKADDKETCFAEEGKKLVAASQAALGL
Sequence of fatty acid-free human serum albumin (HSA) (P02768 25-609): as above

Row | Compound | Albumin (signal in band on native gel) [1] | albumin binding [1] | HDL (signal in band on native gel) [3] | LDL (signal in band on native gel) [5] | AUC [6, 12] | AUMC [6, 12] | Clearance [6, 12] | MRT (mean residence time) [6, 13] | CL [6, 12] | also measured
1 | C[N+](C)(C)CCOP(=O)([O-])OCCCCCCCCCCCCCCCCCCc1ccc(I)cc1 [NM404, 18-(p-Iodophenyl)octadecylphosphocholine] | 79.99 ± 0.22 | 79.99% | 15.42 ± 0.41 | 4.60 ± 0.28 | 43.66 h | 4333.63 hr^2 | 0.02 h⁻¹ | – | – | logD at 48 h [2]: 2.07; binding to fatty acid-free human serum albumin [4]: 96%; Clearance [6, 11]: 0.333 mL/min; MRT [6, 11]: 99.2 h; time at which tumor uptake was seen [7]: 24 h; time of peak tumor uptake [7]: 72 h
2 | C[N+](C)(C)CCOP(=O)([O-])OCCCCCCCCCCCCCCCCCCc1ccc(C2=C3C=CC=[N+]3[B-](F)(F)n3cccc32)cc1 [compound 1501, 18-[p-(4,4-difluoro-4-bora-3a,4a-diaza-s-indacene-8-yl)-phenyl]-octadecyl phosphocholine] | 82.64 ± 1.62 | 82.64% | 10.25 ± 1.25 | 7.11 ± 0.41 | 159.64 h | 37686.99 hr^2 | 0.01 h⁻¹ | 236.07 h | 0.01 L/h | lipoprotein percentage of fluorescence intensity ([8]; 20% v/v intralipid): 14.40%; lipoprotein percentage of fluorescence intensity ([8]; no intralipid): 7.33%; albumin-binding percentage ([9]; 20% intralipid): 79.32%; albumin-binding percentage ([9]; no intralipid): 85.93%
3 | CN1/C(=C/C=C2\CCCC(/C=C/C3=[N+](C)c4ccccc4C3(C)C)=C2c2ccc(CCCCCCCCCCCCCCCCCCOP(=O)(O)OCC[N+](C)(C)C)cc2)C(C)(C)c2ccccc21 [compound 1502, 1,3,3-trimethyl-2-[(E)-2-[(3E)-3-(2-[(2E)-1,3,3-trimethyl-2,3-dihydro-1H-indol-2-ylidene]ethylidene}−2-[4-(18-([2-(trimethylazaniumyl)ethylhosphonato]oxy)octadecyl)phenyl]cyclohex-1-en-1-yl]ethenyl]-3H-indol-1-ium] | 69.88 ± 3.32 | 69.88% | 20.90 ± 2.57 | 9.21 ± 0.86 | 13.16 h | 446.66 hr^2 | 0.08 h⁻¹ | 33.95 h | 0.08 L/h | time at which uptake into the cancer was first seen [10]: 4.5 h; time of peak tumor uptake [10]: 24 h
